A selection: hits, their analogues and other compounds. The true share with any hit is near 3.6%.
BB579 growth dn = chemicals that inhibit yeast BB579 growth in restrictive medium (lifespan-shortening candidates); S. cerevisiae BB579 growth, OD615, 48 h; inhibition, % at 10 µM; hit rate 0.51% among 140,000;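 active = inhibition above a set limit, 3 SD over the mean compound inhibition, cut at about 44% in these data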
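test system = yeast BB579 (DeaD) | buffer or medium = restrictive CSMM-D medium | doses = single compound dose of 10 µM, 0.25% DMSO final | times = 4 h preincubation and 48 h exposure at 30 °C | technique = culture absorbance at 615 nm | benchmarks = amphotericin B 10 µg/mL, positive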
Yeast lifespan up = yeast lifespan extension; S. cerevisiae growth with nicotinamide, OD615; deaD strain in restrictive glucose medium; inhibition of the nicotinamide effect, % at 10 µM; hit rate 0.68% among 130,000; AID 775;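 active = inhibition above a set limit, placed 3 SD over the median of all compounds, cut at about 26% in these data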;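 also: 0% = nicotinamide-treated wells and 100% = cells grown without nicotinamide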
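Buffer or medium: CSMM-D glucose medium, restrictive; test system: modified budding yeast, DeaD strain; compound: single dose 10 µM compound, 0.25% DMSO; schedule: culture preincubation 4 h, compound exposure 48 h, both 30 °C; detection: optical density (absorbance) at 615 nm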
RAM inhibit = yeast RAM network inhibition; S. cerevisiae dse1pr::URA3 reporter, 5-FOA growth OD615, 2 d; analog-sensitive cbk1-as2 kinase mutant strain; inhibition, % at 50 µM; hit rate 1.8% among 190,000; AID 868;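 active = inhibition above a set limit, 3 SD over mean compound inhibition, cut at about 8.4% in these data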;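 also: 0% = DMSO-only wells with no growth and 100% = 10 µM 1-NA-PP1 full growth; inhibition rescues growth on 5-FOA so higher OD means more RAM inhibition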
Measles CPE = protection of cells from measles virus; hit rate 1.5% among 140,000; protection (pct of control), % at 4 µM; Measles virus-infected cells, CPE protection, absorbance; in the data active = protection mostly above about 24%, no sharp cut-off; inactive = mostly below about 26%
RAM efflux-def = restores 5-FOA growth of efflux-deficient yeast; shares compounds with RAM inhibit; S. cerevisiae efflux-deficient reporter strain, 5-FOA growth OD615, 2 days; max inhibition, %; 1,200 tested, under 10 active; AID 1305; call rule not given here;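 also: plate controls were vehicle for no effect and reference inhibitor for full effect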
The depositor's hits bear a star; . = not tested or not shown.

SMILES	BB579 growth dn	Yeast lifespan up	RAM inhibit	Measles CPE	RAM efflux-def
Cc1ccc(C(=O)N/C(=C/c2ccco2)C(=O)NCCc2c[nH]c3ccccc23)cc1	-0.4	4.2	-0.6	24.0	.
CC(C)=CCC/C(C)=C/Cc1c(O)ccc(C(=O)/C=C/c2ccc(O)cc2)c1O	-44.4	-5.1	15.1*	19.4	4.9
CCN(CC)S(=O)(=O)c1cccc(C(=O)OCC(=O)c2ccc3c(c2)OCCO3)c1	-49.4	7.5	14.4*	12.6	4.6
O=C(CCC(=O)c1ccc(Oc2ccccc2)cc1)Nc1cccc(Cl)c1Cl	-32.5	4.1	14.1*	-0.3	2.7
O=c1[nH]c(-c2ccccc2Cl)nc2c1sc(=S)n2-c1ccccc1	.	.	3.1	.	.
O=C(CCNC(=O)Cn1ccc2ccccc2c1=O)NCCc1ccc(Cl)cc1	-42.0	1.2	0.7	25.3	.
COc1ccc(NC2=Nc3ccccc3N3C2=Nc2c(c(C)nn2-c2ccc(C)cc2)C3c2cccnc2)cc1 (configuration not stated)	-48.0	-16.6	4.3	2.7	.
CN1CCN(C(=O)c2ccc(-n3cccn3)nc2)CC1	.	.	0.0	.	.
CCN(CC)S(=O)(=O)c1ccc(N2CCN(c3cccc(OC)c3)CC2)c([N+](=O)[O-])c1	-27.8	11.8	13.3*	3.0	5.3
CCCCC(=O)Nc1ccccc1C(=O)OCC(=O)c1ccc2c(c1)OCCO2	-14.9	-2.3	12.8*	14.3	1.7
Cc1ccc(SCC(=O)Nc2ccc(F)cc2[N+](=O)[O-])cc1C	-45.6	1.5	14.6*	16.1	0.7
CCOc1nc(-c2ccccc2)ccc1-c1noc(-c2ccco2)n1	-30.9	-6.2	4.7	11.2	.
COc1ccc(S(=O)(=O)NC(C(C)C)C(C)C)cc1OC	-34.0	6.5	1.6	9.3	.
CCCCNC(=O)N1CCN(Cc2cccc(F)c2)CC1	.	.	1.9	.	.
N#Cc1c(SCc2ccccc2)nc(N2CCOCC2)c2c1CCCC2	-16.9	-0.8	15.0*	22.6	3.6
COc1ccc(OC)c(NC(=O)CSCc2cnn(-c3ccccc3)c2-n2cccc2)c1	-47.8	35.2	16.3*	5.5	2.8
O=S(=O)(Nc1ccc(-c2csc(-c3ccccc3)n2)cc1)c1ccccc1	-47.4	9.0	13.1*	3.0	1.4
COc1cccc(-c2ccc(C#N)c(OC(=O)c3c(Cl)cccc3Cl)n2)c1	-49.0	9.0	12.2*	5.8	1.5
COc1cccc(NC(=S)NCc2ccc3c(c2)cc(C)n3C)c1	.	.	11.7*	.	6.2
COc1ccc(-c2ccc(-c3noc(-c4cccc(OC)c4)n3)c(OC)n2)cc1	-23.4	-17.2	14.7*	5.1	3.0
Cc1cc(C)c(OCCNC(=O)c2ccccc2Sc2ccccc2C#N)c(C)c1	-34.8	2.5	19.7*	5.2	4.6
CCCCn1c(O)c(/C=C/C=C/C=Nc2ccccc2)sc1=S	.	.	13.2*	.	5.9
Cc1ccc(NC(=S)N2CCCC(CO)C2)c(C)c1 (configuration not stated)	.	.	0.1	.	.
CCOC(=O)Cc1nnc(Nc2cc(C)ccc2C)c2ccccc12	.	.	7.8	.	.
COc1nc(-c2ccncc2)nc2ccccc12	-47.1	-26.0	-0.5	26.7	.
SMILES	BB579 growth dn	Yeast lifespan up	RAM inhibit	Measles CPE	RAM efflux-def
CCOc1ccc(-n2c(C)nc(O)c2N=Nc2ccccc2)cc1	.	.	14.3*	.	4.0
Cc1ccc(N2CCN(C(=O)c3cc(C(=O)c4ccccc4C)c[nH]3)CC2)c(C)c1	.	.	24.3*	.	2.0
N/N=C(/Cc1nc2ccccc2[nH]1)c1ccc([N+](=O)[O-])cc1	.	.	0.6	.	.
Cc1nc(Cl)sc1C(=O)Nc1cccc2ccccc12	-2.6	-3.3	0.4	2.5	.
CN(C)c1cccc(C(=O)OC(C(=O)Nc2ccc([N+](=O)[O-])cc2Br)c2ccccc2)c1 (configuration not stated)	-57.3	10.4	5.1	19.6	.
CC(OC(=O)c1ccccc1NS(=O)(=O)c1cccc(C(F)(F)F)c1)C(=O)N(C)Cc1ccccc1 (configuration not stated)	-21.1	7.8	12.6*	2.8	2.4
COc1ccc(-c2ccc(-c3noc(-c4ccccc4C)n3)c(OC)n2)cc1	-58.1	-4.9	16.1*	3.7	3.5
COc1ccc(NC(=O)C23CC4CC(C2)CC(c2ccccc2)(C4)C3)c(OC)c1	-24.8	-0.4	12.6*	2.8	4.2
CC(C)CC(=O)NC(=S)Nc1nc(-c2ccccc2)cs1	-5.7	6.3	12.7*	5.7	1.8
CCCCC(=O)Nc1cccc(C(=O)Nc2ccccc2C(=O)O)c1	.	.	2.1	.	.
Cc1ccc(C(=O)/C=C/c2cn(CC(O)CN3CCOCC3)c3ccccc23)cc1 (configuration not stated)	-1.4	-3.9	19.3*	12.9	1.7
Cc1cccc(C(=O)NCc2nnc3c4ccccc4c(-c4ccccc4)nn23)c1	-27.1	0.8	11.6*	5.5	4.0
CCN(C(=S)Nc1ccc(C(C)=O)cc1)C1CCCCC1	.	.	-1.2	.	.
Cc1ccc(N2CC(C(=O)Nc3nccs3)CC2=O)cc1Cl (configuration not stated)	-33.7	-8.7	0.7	4.3	.
CCOc1cc(/C=C(\C#N)C(=O)NCc2cccnc2)ccc1O	.	.	0.9	.	.
O=C(CN1C(=O)CC(c2ccccc2)S(=O)(=O)c2ccccc21)N1CCCCC1 (configuration not stated)	.	.	1.4	.	.
Cc1nnnn1CC(=O)Nc1ccccc1[N+](=O)[O-]	-23.8	4.6	0.4	6.6	.
CSc1ccccc1NC(=O)CN(c1cc(C)cc(C)c1)S(C)(=O)=O	-34.7	-3.5	-1.0	6.7	.
O=C(NCCn1cc(SCc2ccccc2)c2ccccc21)c1ccccc1F	-27.8	5.9	15.3*	2.6	2.5
Cc1ccc(CNC(=O)c2oc3ccc(S(=O)(=O)N4CCC5(CC4)OCCO5)cc3c2C)cc1	-58.0	-4.2	5.1	26.0	.
O=C(CSc1nc2ccccc2c(=O)n1CCC(=O)N1CCCCC1)NCc1ccccc1	-14.6	25.1	18.3*	38.3	1.8
COc1ccc(Cl)cc1NC(=S)NCc1ccc(S(N)(=O)=O)cc1	-9.3	-5.5	1.7	4.6	.
O=[N+]([O-])c1ccc(COc2ccc(-c3[nH]ncc3-c3ccccc3)c(O)c2)cc1	-0.9	6.9	5.9	.	.
Cc1cccc(C)c1OC1(c2ccccc2)OC(=O)c2ccccc21 (configuration not stated)	-59.8	-13.3	11.9*	0.4	6.0
CCOP(=O)(OCC)c1nc(-c2cccc3ccccc23)oc1NCc1ccc(OC)cc1	.	.	12.9*	.	2.5
CSc1ccc(Cl)c(C(=O)OCC(=O)Nc2ccccc2OC(F)F)c1	-30.4	3.0	15.9*	2.3	3.3
O=C(NCc1ccco1)C1CCCCC1	.	.	1.0	.	.
COc1cc(-c2nc(-c3cccc(C(F)(F)F)c3)no2)cc(OC)c1OC	-47.6	-1.2	11.8*	3.0	1.5
C/C(CCC(C)C)=N\Nc1cc(C)c2ccccc2n1	.	.	0.4	.	.

High-throughput results as filed in PubChem.
